System: HEK-293T
Assay: Multiplex assay against HEK293T;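 on Population Tubulin-Different-Phenotype (%): share of the cells with healthy nuclei that show this phenotype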
Format: toxicity, cell-based
Conditions: human
Summary of the method: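 With compound added, live cells were imaged on a CQ1 microscope at 37°C and 5% CO2; staining with Hoechst33342, BioTracker Green Microtubule Cytoskeleton Dye, MitoTracker Red and Annexin V Alexa Fluor 680 had been done at seeding. The CellPathfinder machine-learning gating scheme split cells into Hoechst high-intensity objects or normal cells, normal cells into healthy, pyknosed or fragmented nuclei, and pyknosed cells into mitotic or apoptotic. The tubulin, mitochondrial-mass and membrane-permeability phenotypes are per cents of healthy-nucleus cells.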

[1] = 12 h, 1 µM, compound concentration 1 uM, replicate 1
[2] = 12 h, 1 µM, compound concentration 1 uM, replicate 2
[3] = 12 h, 10 µM, compound concentration 10 uM, replicate 1
[4] = 12 h, 10 µM, compound concentration 10 uM, replicate 2
[5] = 24 h, 1 µM, compound concentration 1 uM, replicate 1
[6] = 24 h, 1 µM, compound concentration 1 uM, replicate 2
[7] = 24 h, 10 µM, compound concentration 10 uM, replicate 1
[8] = 24 h, 10 µM, compound concentration 10 uM, replicate 2
[9] = 48 h, 1 µM, compound concentration 1 uM, replicate 1
[10] = 48 h, 1 µM, compound concentration 1 uM, replicate 2
[11] = 48 h, 10 µM, compound concentration 10 uM, replicate 1
[12] = 48 h, 10 µM, compound concentration 10 uM, replicate 2

## COc1ncc(-c2ccc3nccc(-c4ccnnc4)c3c2)cc1NS(=O)(=O)c1ccc(F)cc1F [OMIPALISIB]
[1]
  Population Apoptotic (%): 60%
  Population Fragmented Nuclei (%): 17%
  Population Healthy Nuclei (%): 18%
  Population Hoechst High Intensity Objects (%): 20%
  Population Membrane Permeable-Phenotype (%): 2%
  Population Mitochondria Different-Phenotype (%): 81%
  Population Mitotic Cells (%): 39%
  Population Normal (%): 80%
  Population Pyknosed Nuclei (%): 64%
  Population Tubulin-Different-Phenotype (%): 24%
  Total Cell Count: 255
[2]
  Population Apoptotic (%): 27%
  Population Fragmented Nuclei (%): 8%
  Population Healthy Nuclei (%): 14%
  Population Hoechst High Intensity Objects (%): 6%
  Population Membrane Permeable-Phenotype (%): 0%
  Population Mitochondria Different-Phenotype (%): 37%
  Population Mitotic Cells (%): 72%
  Population Normal (%): 93%
  Population Pyknosed Nuclei (%): 77%
  Population Tubulin-Different-Phenotype (%): 16%
  Total Cell Count: 180
[3]
  Population Apoptotic (%): 62%
  Population Fragmented Nuclei (%): 12%
  Population Healthy Nuclei (%): 20%
  Population Hoechst High Intensity Objects (%): 22%
  Population Membrane Permeable-Phenotype (%): 0%
  Population Mitochondria Different-Phenotype (%): 97%
  Population Mitotic Cells (%): 37%
  Population Normal (%): 77%
  Population Pyknosed Nuclei (%): 67%
  Population Tubulin-Different-Phenotype (%): 39%
  Total Cell Count: 238
[4]
  Population Apoptotic (%): 34%
  Population Fragmented Nuclei (%): 4%
  Population Healthy Nuclei (%): 12%
  Population Hoechst High Intensity Objects (%): 6%
  Population Membrane Permeable-Phenotype (%): 5%
  Population Mitochondria Different-Phenotype (%): 42%
  Population Mitotic Cells (%): 65%
  Population Normal (%): 93%
  Population Pyknosed Nuclei (%): 83%
  Population Tubulin-Different-Phenotype (%): 26%
  Total Cell Count: 161
[5]
  Population Apoptotic (%): 47%
  Population Fragmented Nuclei (%): 21%
  Population Healthy Nuclei (%): 6%
  Population Hoechst High Intensity Objects (%): 22%
  Population Mitochondria Different-Phenotype (%): 71%
  Population Mitotic Cells (%): 52%
  Population Normal (%): 77%
  Population Pyknosed Nuclei (%): 71%
  Population Tubulin-Different-Phenotype (%): 50%
  Total Cell Count: 280
[6]
  Population Apoptotic (%): 29%
  Population Fragmented Nuclei (%): 5%
  Population Healthy Nuclei (%): 14%
  Population Hoechst High Intensity Objects (%): 6%
  Population Membrane Permeable-Phenotype (%): 0%
  Population Mitochondria Different-Phenotype (%): 40%
  Population Mitotic Cells (%): 70%
  Population Normal (%): 93%
  Population Pyknosed Nuclei (%): 79%
  Population Tubulin-Different-Phenotype (%): 24%
  Total Cell Count: 178
[7]
  Population Apoptotic (%): 53%
  Population Fragmented Nuclei (%): 14%
  Population Healthy Nuclei (%): 20%
  Population Hoechst High Intensity Objects (%): 24%
  Population Membrane Permeable-Phenotype (%): 2%
  Population Mitochondria Different-Phenotype (%): 91%
  Population Mitotic Cells (%): 46%
  Population Normal (%): 75%
  Population Pyknosed Nuclei (%): 64%
  Population Tubulin-Different-Phenotype (%): 52%
  Total Cell Count: 228
[8]
  Population Apoptotic (%): 37%
  Population Fragmented Nuclei (%): 5%
  Population Healthy Nuclei (%): 19%
  Population Hoechst High Intensity Objects (%): 11%
  Population Membrane Permeable-Phenotype (%): 3%
  Population Mitochondria Different-Phenotype (%): 57%
  Population Mitotic Cells (%): 63%
  Population Normal (%): 88%
  Population Pyknosed Nuclei (%): 75%
  Population Tubulin-Different-Phenotype (%): 46%
  Total Cell Count: 150
[9]
  Population Fragmented Nuclei (%): 30%
  Population Healthy Nuclei (%): 5%
  Population Hoechst High Intensity Objects (%): 22%
  Population Membrane Permeable-Phenotype (%): 0%
  Population Mitochondria Different-Phenotype (%): 75%
  Population Normal (%): 77%
  Population Pyknosed Nuclei (%): 64%
  Population Tubulin-Different-Phenotype (%): 41%
  Total Cell Count: 286
[10]
  Population Apoptotic (%): 44%
  Population Fragmented Nuclei (%): 7%
  Population Healthy Nuclei (%): 36%
  Population Hoechst High Intensity Objects (%): 7%
  Population Membrane Permeable-Phenotype (%): 1%
  Population Mitochondria Different-Phenotype (%): 40%
  Population Mitotic Cells (%): 55%
  Population Normal (%): 92%
  Population Pyknosed Nuclei (%): 55%
  Population Tubulin-Different-Phenotype (%): 35%
  Total Cell Count: 181
[11]
  Population Apoptotic (%): 40%
  Population Fragmented Nuclei (%): 20%
  Population Healthy Nuclei (%): 24%
  Population Hoechst High Intensity Objects (%): 21%
  Population Membrane Permeable-Phenotype (%): 5%
  Population Mitochondria Different-Phenotype (%): 76%
  Population Mitotic Cells (%): 59%
  Population Normal (%): 78%
  Population Pyknosed Nuclei (%): 55%
  Population Tubulin-Different-Phenotype (%): 57%
  Total Cell Count: 202
[12]
  Population Apoptotic (%): 38%
  Population Fragmented Nuclei (%): 8%
  Population Healthy Nuclei (%): 38%
  Population Hoechst High Intensity Objects (%): 7%
  Population Membrane Permeable-Phenotype (%): 0%
  Population Mitochondria Different-Phenotype (%): 49%
  Population Mitotic Cells (%): 61%
  Population Normal (%): 92%
  Population Pyknosed Nuclei (%): 54%
  Population Tubulin-Different-Phenotype (%): 54%
  Total Cell Count: 163

From ChEMBL document CHEMBL4689842, “EUbOPEN Chemogenomics Library wave 1” (2021)
